HSP90 refold inh – blocks HSP90-mediated luciferase refolding in reticulocyte lysate | Rabbit reticulocyte lysate, luciferase refolding luminescence, 3 h | inhibition, % at 5.6 µM | 290,000 tested, 0.91% active | AID 1789;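 active = inhibition above the screen-wide mean plus 3 SD, computed separately per campaign, cut at about 16% in these data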;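 also: 0% = DMSO wells and 100% = 60 µM geldanamycin wells; inhibitors lower the luminescence because luciferase stays unfolded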
FLuc stim CS – firefly luciferase counter-screen for stimulation assays; ATPlite luciferase biochemical, luminescence, 10 min; 0 = ATP-free wells, 1 = DMSO control; activation factor at 10 µM; 200,000 tested, under 10 active;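 active = luciferase activation factor, scaled between plate controls, of at least 2 with compound at 10 µM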
Target sequence (P08659 whole entry, looked up): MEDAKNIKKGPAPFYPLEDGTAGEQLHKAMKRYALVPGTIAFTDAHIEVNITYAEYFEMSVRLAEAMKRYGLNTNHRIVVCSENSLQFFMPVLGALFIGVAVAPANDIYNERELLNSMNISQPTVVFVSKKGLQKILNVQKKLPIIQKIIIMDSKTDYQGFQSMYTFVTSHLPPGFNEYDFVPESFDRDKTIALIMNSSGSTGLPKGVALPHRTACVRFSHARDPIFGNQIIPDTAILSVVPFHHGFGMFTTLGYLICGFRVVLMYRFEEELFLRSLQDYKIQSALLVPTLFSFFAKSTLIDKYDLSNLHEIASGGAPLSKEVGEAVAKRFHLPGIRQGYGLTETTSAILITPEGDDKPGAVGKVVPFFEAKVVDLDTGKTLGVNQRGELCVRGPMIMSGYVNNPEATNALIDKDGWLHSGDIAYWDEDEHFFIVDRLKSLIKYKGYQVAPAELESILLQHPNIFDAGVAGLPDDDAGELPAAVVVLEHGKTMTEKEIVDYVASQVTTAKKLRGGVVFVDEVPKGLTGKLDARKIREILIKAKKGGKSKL
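assay system = Luciferase/luciferin detection reagent, cell-free biochemical luciferase assay | also added = ATP substrate | times = 10 min post-reagent at room temperature | measured by = luminescence from luciferase reaction | measure = luciferase activation, seen as luminescence increase over controls | benchmarks = low control with PBS replacing ATP, high control enzyme plus ATP without compound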
PPC-1+TRAIL kill – kills PPC-1 cancer cells in the presence of TRAIL; 220,000 tested, 0.41% active; AID 1443; PPC-1 cells + TRAIL, ATPLite viability luminescence; cell killing (% activity), % at 4 µM or 5 µM;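 active = cell killing above 50% in the first pass at 4 µM, then a duplicate retest at 5 µM averaging 50% or more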;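 also: plate controls were cells with TRAIL plus DMSO for no effect and medium-only wells lacking cells for full effect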
FLuc inhib CS – Photinus pyralis luciferase inhibition counter-screen. 200,000 tested, 1.5% active. ATPLite firefly luciferase biochemical luminescence, 10 min. inhibition, % at 10 µM. P08659;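 active = inhibition above about 50% when tested at 10 µM, limit read from the data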
TRAIL sens C8 – caspase-8 TRAIL sensitization | NB7+C8 cells + TRAIL, ATPlite viability luminescence | inhibition (viability loss, TRAIL sensitization), % at 10 µM | 360,000 tested, 1% active | AID 624354;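 active = compounds causing at least 50% loss of cell viability in the single-dose screen, relative to plate controls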
HSP90 inh confirm – HSP90 inhibition, confirmation assay; 2,300 tested, 64% active; shares compounds with HSP90 refold inh; rabbit reticulocyte lysate, luciferase refolding luminescence, 3 h; AID 1846; inhibition, % at 5.9 µM; in the data active = inhibition above about 18%;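 also: 0% = vehicle wells and 100% = reference inhibitor wells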
FLuc counter – counter-screen for HSP90 inhibitors: inhibitors of firefly luciferase. inhibition, % at 5.9 µM. shares compounds with HSP90 refold inh. 2,300 tested, 48% active. purified native firefly luciferase, luminescence;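 active = inhibition above the mean inhibition of all tested sample wells plus 3 SD, cut at about 10% in these data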;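 also: 0% = DMSO with luciferase and 100% = wells lacking luciferase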
Numbers without * were called inactive; . = not tested or not shown. An excerpt weighted towards active compounds, which were near 2% of everything screened.

SMILES	HSP90 refold inh	FLuc stim CS	PPC-1+TRAIL kill	FLuc inhib CS	TRAIL sens C8	HSP90 inh confirm	FLuc counter
Cc1ccc(CC(=O)Nc2ccc(Cl)cn2)cc1	-2	.	.	.	3	.	.
Cn1c(-c2ccc(F)cc2)cnc1SCC(=O)N1CCCCC1	18*	0.9	10	13	9	27*	19*
O=C(Nc1ccccc1Cl)c1ccc(Cl)cc1Cl	3	0.9	26	7	0	.	.
CC1CCCCC1NC(=O)c1cc(S(=O)(=O)N2CCCCC2)ccc1N1CCOCC1 (centres undefined)	.	.	.	.	-2	.	.
Cc1c(OCc2ccc(C(=O)O)o2)ccc2c3c(c(=O)oc12)CCC3	50*	0.9	-14	15	0	63*	13*
O=C(/C=C/Nc1ccc(F)c(F)c1)c1ccc(Br)cc1	5	0.8	6	17	15	.	.
CC(C)C(=O)Nc1ccc(NC(=O)c2ccccn2)cn1	37*	0.3	20	67*	48*	37*	27*
CN(C)c1ccc(-c2ccnc3c2CC(C)(C(=O)NCc2ccco2)O3)cc1 (centres undefined)	.	.	.	.	21	.	.
C/C(=N/NC(=O)c1ccncc1)c1ccc(NC(=O)c2ccccc2)cc1	1	.	.	.	10	.	.
C=CCOc1c(CNc2cccc(C(=O)O)c2)cccc1OC	45*	1	13	1	10	53*	-18
CCN(CC)CCOC(=O)c1ccc(NC(=O)/C=C/c2cccs2)cc1	27*	1	1	3	4	6	-7
Cc1ccc(NC(=O)c2cnn(-c3ccccc3)c2C)cc1C	44*	.	.	.	42	64*	59*
COc1ccccc1-c1nc(-c2ccc(Br)cc2)no1	2	0.8	-1	15	19	.	.
CNC(=O)c1c(NC(=O)c2ccc(S(=O)(=O)N(C)c3ccccc3)cc2)sc2c1CCN(C(C)C)C2	5	.	.	.	.	.	.
CCCS(=O)(=O)NC(=O)C1(C)CCCN(C(=O)COCc2ccccc2)C1 (centres undefined)	.	.	.	.	-11	.	.
Cc1cccc(NC(=O)CSc2nc3ccc(NC(=O)CSc4nnnn4-c4ccccc4)cc3s2)c1C	55*	1	16	2	.	22*	-9
O=C(Nc1nc(-c2ccc3c(c2)OCCO3)cs1)c1ccco1	18*	.	.	.	47	20*	9.9*
COc1cc(/C=C(\C(=O)O)c2ccc(S(=O)(=O)N3CCCC3)s2)ccc1OCCC(C)C	.	.	.	.	-10	.	.
CC(C)(C)/C(O)=C/c1nc2cc(Cl)ccc2oc1=O	80*	.	31	.	25	81*	-14
Cc1cc(OC(=O)c2cccc(F)c2)c([N+](=O)[O-])c(=O)[nH]1	-2	.	.	.	14	.	.
Cc1ccc2oc(/N=C(\N)NC(=O)C3CC3)nc2c1	27*	.	29	.	50*	48*	40*
O=C(Nc1ccc(OC(F)F)cc1)c1cc(S(=O)(=O)N2CCOCC2)ccc1N1CCCC1	.	.	.	.	11	.	.
CCOc1ccc(N=C(NN)c2ccc3ccccc3n2)cc1	28*	1	25	3	6	12	-4
Cc1ccc(-c2cn3cccc(C)c3n2)cc1	18*	0.3	39	69*	36	29*	28*
CCNC(=O)C1(C)CCCN(C(=O)/C=C/c2ccccc2)C1 (centres undefined)	.	.	.	.	-11	.	.
SMILES	HSP90 refold inh	FLuc stim CS	PPC-1+TRAIL kill	FLuc inhib CS	TRAIL sens C8	HSP90 inh confirm	FLuc counter
O=C(Nc1ccc(Br)cc1F)c1ccc2nsnc2c1	-2	.	.	.	4	.	.
Cc1ccc(NC(=O)c2cc(C)n(-c3ccccc3)c2C)cc1	75*	0	77*	95*	93*	85*	83*
CC(C)OC(=O)c1sc2nc(-c3ccccc3)ccc2c1N	44*	0.3	32	73*	54*	54*	52*
CCc1ccc(OCc2ccc(C(=O)OC)o2)cc1	56*	.	.	.	6	75*	-14
O=C(CNC(=O)c1cccs1)c1ccc(Cl)cc1	9	.	.	.	19	.	.
Cc1nc(NC(=O)c2ccc(F)cc2)sc1C(=O)Nc1ccc2c(c1)CCC2	39*	1	28	0	3	46*	-17
CC(=O)Nc1ccc(OS(=O)(=O)c2ccc([N+](=O)[O-])cc2)cc1	55*	1	6	1	-8	76*	-5
Cc1cc(C)cc(-n2c(C)cc(/C=N\NC(=O)COc3cccc4cccnc34)c2C)c1	-1	1.1	3	-8	-1	.	.
CCOC(=O)c1sc2nc3c(cc2c1N)COC(C(C)C)C3 (centres undefined)	25*	0.5	20	49	46	44*	41*
COC(=O)c1ccc(-c2ccc(/C=N/NC(=O)CC3(C)OCCCO3)o2)cc1	17*	1	.	2	-5	26*	0
C/C(=N\Nc1ccc(C(=O)O)cc1)c1ccc(S(=O)(=O)NCc2ccco2)cc1	48*	.	7	.	-12	20*	9
Cc1ccc(F)c(NC(=S)Nc2cccc3ccccc23)c1	18*	.	.	.	18	-6	-9
COc1ccccc1OCC(=O)Nc1ccccn1	70*	0.3	41	71*	26	20*	3
COc1ccc(-c2cccc3c2C2CC3CCN2C(=O)OCc2ccccc2)cc1 (centres undefined)	.	.	.	.	-3	.	.
O=C(N=C1SC2CS(=O)(=O)CC2N1c1ccccc1Cl)C1CCCO1 (centres undefined)	-3	.	.	.	1	.	.
Oc1cccc(-c2nc3ccccc3s2)c1	24*	0.3	-15	71*	48	50*	34*
CCOc1ccccc1-n1c(SCC(=O)Nc2ccccc2C(=O)O)nc2ccccc2c1=O	50*	.	.	.	13	56*	37*
CC(C)(C)c1cc(NC(=O)c2cccs2)no1	21*	.	.	.	45	36*	13*
N/C(=N/O)c1nc(N2CCCC2)nc(N2CCCC2)n1	.	.	.	.	-4	.	.
COC(=O)CC1C(=O)NC(C)=C1C(=O)OC (centres undefined)	37*	.	8	.	.	3	1
CCCCC1(CO)C(=O)N(c2ccccc2)N(c2ccccc2)C1=O	-4	.	-14	.	-6	.	.
CCC1CCC(C(=O)NC(C(=O)NCCCN2CCCCC2C)C(C)C)CC1 (centres undefined)	-2	1	15	-4	-7	.	.
COC(=O)C1=CN(c2ccc(F)cc2)C=C(C(=O)OC)C1c1ccc(O)cc1	0	.	.	.	-6	.	.
CCOC(=O)c1c(C)[nH]c(C2=NNC(=NC3CC3)SC2)c1C	55*	0.3	20	71*	33	84*	75*
CCOc1ccc(-c2cccc(NC(=O)COc3ccc(Cl)cc3)c2)nn1	4	.	.	.	20	.	.
CN(C)c1ccc(C(=O)OCC#CCSc2nnc(-c3cccc4ccccc34)o2)cc1	.	.	.	.	2	.	.
O=C(Cc1ncc(C(F)(F)F)cc1Cl)NC1CC1	0	1	4	1	9	.	.

Screens (PubChem)
